Measured values published in ChEMBL document CHEMBL5712090, “Therapeutic targeting of p300/CBP HAT domain for the treatment of NUT midline carcinoma” (Oncogene, 2020).
Activity calls are given as the source filed them.

Legend:
HCC2429 [1] = assay: Induction of cell differentiation in human HCC2429 cells assessed as c-fos mRNA level at 250 nM for 5 days in presence of JQ1 by qRT-PCR analysis; assay type: functional, cell-based; conditions: time 5.0 day
Method in brief: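 HCC2429 cells given 250 nM, 50 nM JQ1, or the combination for 5 days. KRT10, KRT14, TGM1 and c-fos mRNA by qRT-PCR. Mean ± SEM of three independent experiments.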

HCC2429 [2] = assay: Downregulation of MYC mRNA level in human HCC2429 cells for 48 hrs treatment by qRT-PCR analysis; assay type: functional, cell-based
Method in brief: (§1)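 HCC2429 cells treated at indicated concentrations for 48 h. MYC, CCAT1 and TP63 mRNA measured by quantitative RT-PCR.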

HCC2429 [3] = assay: Downregulation of TP63 mRNA level in human HCC2429 cells for 48 hrs treatment by qRT-PCR analysis; assay type: functional, cell-based; method in brief: as §1
HCC2429 [4] = assay: Induction of apoptosis in human HCC2429 cells assessed as cleaved caspase-3 expression at 0.5 microM incubated for 72 hrs by immunoblot analysis; assay type: functional, cell-based
Method in brief: (§2)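 HCC2429 cells given 0.5 or 1 µM for 24, 48 and 72 h. Cleaved caspase-3 detected by immunoblot.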

HCC2429 [5] = assay: Downregulation of CCAT1 mRNA level in human HCC2429 cells for 48 hrs treatment by qRT-PCR analysis; assay type: functional, cell-based; method in brief: as §1
HCC2429 [6] = assay: Induction of cell differentiation in human HCC2429 cells assessed as increase in c-fos mRNA level at 0.5 microM for 5 days by qRT-PCR analysis
[7] = Antiproliferative activity against human 00-143 cells for 72 hrs incubation measured by Celltiter Glo Cell Viability assay; assay type: functional, cell-based; conditions: 00-143, 72 h
Method in brief: (§3)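 Cells exposed to inhibitor over 10 nM–25 µM for 72 h; viability read by CellTiter Glo luminescence. IC50 taken from dose-response curve fit. Mean ± SD of three technical replicates.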

HCC2429 [8] = assay: Inhibition of colony formation in human HCC2429 cells assessed as inhibition in colony formation at 250 nM incubated for 72 hrs in presence of JQ1 by crystal violet staining based assay; assay type: functional, cell-based
Method in brief: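 HCC2429 cells incubated 72 h with 250 nM, 50 nM JQ1, or both. Colony formation then scored.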

Ty-82 = assay: Antiproliferative activity against human Ty-82 cells for 72 hrs incubation measured by Celltiter Glo Cell Viability assay; assay type: functional, cell-based; conditions: TY82, 72 h; method in brief: as §3
TC-797 = assay: Induction of squamous differentiation in human TC-797 cells assessed as change in cell phenotype at 0.5 microM for 5 days by immunofluorescence staining method; assay type: functional, cell-based; conditions: time 5.0 day
HCC2429 [9] = assay: Induction of apoptosis in human HCC2429 cells assessed as cleaved caspase-3 expression at 0.5 microM incubated for 48 hrs by immunoblot analysis; assay type: functional, cell-based; method in brief: as §2
HCC2429 [10] = assay: Inhibition of p300/CBP in human HCC2429 cells assessed as H3K27ac protein acetylation at MYC promoter and TP63 enhancer region with 1 microM for 3 days by ChIP analysis; assay type: cell-based; conditions: time 3.0 day
Method in brief: (§4)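 HCC2429 cells held 3 days at 1 µM or DMSO. Chromatin precipitated with H3K27ac, NUT or normal rabbit IgG antibodies. MYC promoter and TP63 enhancer quantified by qPCR as fold enrichment over IgG. Mean ± SEM, four independent experiments.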

HCC2429 [11] = assay: Induction of squamous differentiation in human HCC2429 cells assessed as accumulation of pan-keratin in cytoplasm at 0.5 microM for 5 days by immunofluorescence staining method; assay type: functional, cell-based; conditions: time 5.0 day
Method in brief: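 HCC2429 cells exposed 5 days to 0.5 µM. Cytokeratin detected by immunofluorescence.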

HCC2429 [12] = assay: Inhibition of p300/CBP in human HCC2429 cells assessed as BRD4-NUT level at MYC promoter and TP63 enhancer region with 1 microM for 3 days by ChIP analysis; assay type: cell-based; conditions: time 3.0 day; method in brief: as §4
HCC2429 [13] = assay: Antiproliferative activity against human HCC2429 cells for 72 hrs incubation measured by Celltiter Glo Cell Viability assay; assay type: functional, cell-based; conditions: HCC2429, 72 h; method in brief: as §3
HCC2429 [14] = assay: Induction of squamous differentiation in human HCC2429 cells assessed as flattening of cells at 0.5 microM for 5 days by immunofluorescence staining method; assay type: functional, cell-based; conditions: time 5.0 day
HCC2429 [15] = assay: Induction of cell differentiation in human HCC2429 cells assessed as increase in involucrin-protein level at 0.5 microM for 5 days by immunoblot analysis
HCC2429 [16] = assay: Inhibition of p300/CBP in human HCC2429 cells assessed as H3K27ac protein acetylation at 1 microM for 3 days by immunofluorescence analysis; assay type: cell-based; conditions: time 3.0 day
Method in brief: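 HCC2429 cells treated 3 days with 1 µM or DMSO. H3K27ac, BRD4-NUT and wild-type BRD4 imaged by immunofluorescence.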

PER-403 = assay: Induction of squamous differentiation in human PER-403 cells assessed as change in cell phenotype at 0.5 microM for 5 days by immunofluorescence staining method; assay type: functional, cell-based; conditions: time 5.0 day
HCC2429 [17] = assay: Downregulation of MYC protein level in human HCC2429 cells for 48 hrs treatment by qRT-PCR analysis; assay type: functional, cell-based; conditions: in the assay text read “immunoblot analysis” for “qRT-PCR analysis”
Method in brief: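 HCC2429 cells treated at indicated concentrations for 48 h. MYC and H3K27ac protein assessed by immunoblot.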

HCC2429 [18] = assay: Induction of apoptosis in human HCC2429 cells assessed as cleaved caspase-3 expression at 250 nM incubated for 72 hrs in presence of JQ1 by immunoblot analysis; assay type: functional, cell-based
Method in brief: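 HCC2429 cells treated 72 h with 250 nM alone, 50 nM JQ1 alone, or both combined. Cleaved caspase-3 detected by immunoblot.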

HCC2429 [19] = assay: Induction of cell cycle arrest in human HCC2429 cells assessed as G1 cell cycle arrest at 0.5 microM incubated for 24 hrs by flow cytometry analysis; assay type: functional, cell-based
Method in brief: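 HCC2429 cells exposed to 0.5 or 1 µM for 24, 48 and 72 h, then analysed by flow cytometry. Mean ± SEM, three independent experiments.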

CNC(=O)Nc1ccc2c(c1)CC[C@@]21OC(=O)N(CC(=O)N(Cc2ccc(F)cc2)[C@@H](C)C(F)(F)F)C1=O [A-485]
210 nM: IC50 (Ty-82)
750 nM: IC50 (HCC2429 [13])
980 nM: IC50 [7]
active: Activity (HCC2429 [1]) | Activity (HCC2429 [2]) | Activity (HCC2429 [3]) | Activity (HCC2429 [4]) | Activity (HCC2429 [5]) | Activity (HCC2429 [6]) | inhibition (HCC2429 [8]) | Activity (TC-797) | Activity (HCC2429 [9]) | inhibition (HCC2429 [10]) | Activity (HCC2429 [11]) | inhibition (HCC2429 [12]) | Activity (HCC2429 [14]) | Activity (HCC2429 [15]) | inhibition (HCC2429 [16]) | Activity (PER-403) | Activity (HCC2429 [17]) | Activity (HCC2429 [18]) | Activity (HCC2429 [19])
